Structures are written as SMILES. Converted amounts (≈) assume the structure as drawn.

As usually defined, the MIC is the lowest concentration found to suppress growth.

The assay concerns Mycobacterium tuberculosis. The experiment in a line: Antimycobacterial activity against rifampicin and isoniazid-resistant Mycobacterium tuberculosis 43 assessed as growth inhibition. In kind it is functional. The essentials: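 MDR strain 43, resistant to rifampicin and isoniazid, was a clinical isolate from an HIV-negative Bulgarian adult with pulmonary TB. Tested by the Canetti proportion method on Löwenstein–Jensen medium, with compound in DMSO added before coagulation. Colonies were compared with drug-free control as percent inhibition. MIC is the lowest concentration giving complete inhibition (0% growth).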
Consider `CC1(C)[C@@H]2CC[C@@]1([C@H](O)CN1CCN(c3ccc(Cl)cc3)CC1)C(=O)C2`, for which the MIC was determined as 0.27 µM (≈ 0.102 µg/mL). As for `CC1(C)[C@@H]2CC[C@@]1([C@H](O)CN1CCN(c3ccc(F)cc3)CC1)C(=O)C2`, the minimal inhibitory concentration (MIC) was 0.55 µM (≈ 0.198 µg/mL). On to `CC1CCN(C[C@@H](O)[C@]23CC[C@H](CC2=O)C3(C)C)CC1`, for which the MIC was determined as 0.72 µM (≈ 0.201 µg/mL). As for `CC1(C)[C@@H]2CC[C@@]1([C@@H](O)CN1CCCCC1)C(=O)C2`, the figure is 18.9 µM (≈ 5.02 µg/mL); as for `CC1(C)[C@@H]2CC[C@@]1([C@@H](O)CN1CCN(c3ccc(F)cc3)CC1)C(=O)C2`, 0.55 µM (≈ 0.198 µg/mL); as for `CC1(C)[C@@H]2CC[C@@]1([C@@H](O)CN1CCOCC1)C(=O)C2`, more than 18.7 µM.
